PLAP act – PLAP enzyme activators, biochemical, luminescence, HTS; purified PLAP enzyme, luminescent substrate read-out; hits give high values; AID 696, 2007; 1.2% of 96,000 active; Alkaline phosphatase, placental type (Homo sapiens), P05187; activation fold at 20 µM; in the data active means activation fold above about 2
PostGolgi ctrl – growth inhibition of yeast control strain, primary screen, counter-screen for post-Golgi transport modulator project; efflux-deficient yeast background strain, growth absorbance A615, 16 h; inhibition, % at 10 µM; 5% of 98,000 active; AID 738, 2007
HePTP inhibitor – inhibitors of human HePTP phosphatase, primary screen, biochemical, absorbance, leukemia target; Tyrosine-protein phosphatase non-receptor type 7 (Homo sapiens), P35236; recombinant HePTP phosphatase activity, OD absorbance; inhibition, % at 20 µM; 0.64% of 110,000 active; AID 521, 2006; in the data active means inhibition above about 50%;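 further: plate controls were vehicle for no effect and reference inhibitor for full effect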
Target sequence (P35236 whole entry, looked up): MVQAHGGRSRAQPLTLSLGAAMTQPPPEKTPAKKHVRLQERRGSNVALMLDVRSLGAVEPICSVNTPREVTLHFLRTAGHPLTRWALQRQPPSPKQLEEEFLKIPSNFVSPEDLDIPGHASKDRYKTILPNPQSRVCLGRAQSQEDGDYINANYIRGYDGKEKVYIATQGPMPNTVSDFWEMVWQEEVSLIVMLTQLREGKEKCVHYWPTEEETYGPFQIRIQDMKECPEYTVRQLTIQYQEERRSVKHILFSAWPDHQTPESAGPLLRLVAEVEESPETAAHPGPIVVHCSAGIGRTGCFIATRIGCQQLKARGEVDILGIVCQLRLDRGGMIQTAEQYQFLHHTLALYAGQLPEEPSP
E coli WT exp – growth inhibitors of wild-type E. coli, primary screen, strain BW25113, expanded library, OD600 | OD600 absorbance | growth inhibition, % at 100 µM | 0.15% of 98,000 active | AID 710, 2007;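 active means growth inhibition above about 50% at one test dose, limit read from the data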;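 further: growth measured after 20 h incubation at 37 °C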
PostGolgi yeast – phenotypic screen on post-Golgi transport, primary screen. post-Golgi transport phenotypic cell assay. inhibition, % at 10 µM. 0.9% of 98,000 active;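 further: yeast cells grown in 1536-well plates; yeast grown about 18 h at 30C before absorbance read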
Ecoli tolC – growth inhibitors of E. coli tolC mutant, primary screen, strain BW25113 ΔtolC::kan, 384-well | growth inhibition, % at 10 µM (by protocol) | 2.2% of 65,000 active | OD615;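 active means growth inhibition at or above a cutoff equal to the mean over every tested compound plus 3 SD, cut at about 60% in these data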;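 further: growth measured after 20 h incubation at 37 °C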
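Test system: tolC-deleted E. coli BW25113; medium: LB with kanamycin 50 µg/mL; compound: single-point testing at 10 µM; incubation: 20 h compound exposure of bacteria at 37 °C; signal: OD at 615 nm; evaluation: growth inhibition in percent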
* hit, by the source's call; / = no result given; ! = repeats disagree. Shown are actives, neighbours in structure and some others; about 5.5% of the full set was active somewhere. Unless noted, no stated cut-off is given here; in the data, active means inhibition above about 30%; inactive means the rest.

SMILES | PLAP act | PostGolgi ctrl | HePTP inhibitor | E coli WT exp | PostGolgi yeast | Ecoli tolC
CC(NC(=O)c1ccccc1Cl)c1ccccc1 (stereo not given) | / | / | 98* | / | / | /
COc1ccc(/C(N)=N/OC(=O)COc2ccc3ccccc3c2)cc1 | / | / | -4 | / | / | /
CCCCOc1ccc(CSc2ncn[nH]2)cc1 | 2.3* | 1 | 2 | 14 | 2 | 27
O=C(Nc1nnc(-c2ccc(Cl)cc2)o1)NC1CCCCC1 | 1 | 2 | / | -6 | -6 | /
CC(=O)Nc1ccc(NS(=O)(=O)c2ccc(C(C)(C)C)cc2)cc1 | / | / | 96* | / | / | /
C=CCN1C(=O)/C(=C\c2ccc(OCc3ccc(COc4ccc(C=O)cc4OC)cc3)c(OC)c2)SC1=S | / | / | 6 | / | / | /
FC(F)(F)c1cnc(Sc2nc3nccc(-c4ccc(Cl)cc4)n3n2)c(Cl)c1 | 1.4 | 39* | / | -1 | -6 | /
O=c1[nH]c2c(cc1CNCCN1CCOCC1)c(-c1cccc(F)c1)nn2-c1ccccc1 | 2* | / | 10 | / | / | 42
COc1ccc2cc(C#N)c(N3CCN(Cc4nnnn4CCC(C)C)CC3)nc2c1 | 1.4 | 34* | 6 | -14 | -3 | 39
Clc1cccc(NCc2nnc(SCc3ccccc3Cl)o2)c1 | 0.7 | 40* | / | -8 | 6 | /
Cc1nc(NCCc2ccccc2)c2oc3ccccc3c2n1 | 1.8 | 51* | / | -5 | 18 | /
Cc1[nH]c2ccccc2c1C(=O)CSc1nc2ccccc2c(=O)n1CCCN1CCOCC1 | 1.7 | 36* | / | -11 | 0 | /
O=c1[nH]c2cc3c(cc2cc1CN(CC1CCCO1)S(=O)(=O)c1ccccc1)OCCO3 (stereo not given) | 0.9 | 0 | -9 | -8 | -2 | -2
OCc1cn(-c2ccccc2)nc1-c1ccc(-c2nn(-c3ccccc3)cc2CO)cc1 | 1.2 | -3 | 6 | -6 | 17 | 3
CC1(C)Cc2c(sc3c2c(=N)n(Cc2ccco2)c(=O)n3Cc2ccc(F)cc2)CO1 | 1.5 | 64* | 5 | -8 | 14 | 25
COc1cccc(NC2=NC3(CCCCC3)N=C(N)N2)c1 | 2.8* | 4 | 4 | 23 | -2 | 35
O=C(CCC(=O)N(CC(=O)NC1CCCC1)C1CCCC1)Nc1ccccn1 | 1.6 | 0 | 7 | 0 | -6 | -14
Cc1ccc(SCCNC(=O)c2cccc([N+](=O)[O-])c2C)cc1 | 1 | 26 | / | 5 | 9 | /
O=C(c1cc2sccc2n1Cc1ccccc1)N1CCN(c2nc3ccccc3s2)CC1 | 1.2 | 41* | / | -19 | 9 | /
CCCc1nc(N2CCOCC2)c(C#N)c2c1CCCC2 | 1.7 | 39* | 7 | 9 | -1 | 10
COc1cc2c(cc1NC(=O)c1c(-c3ccccc3)noc1C)oc1ccccc12 | / | / | 1 | / | / | /
CCc1nc2sc3ccccc3c(=O)c2c(=O)n1Cc1ccco1 | / | 9 | / | 3 | 8 | 91*
O=C(NC(Cc1ccc(OC(=O)OCc2ccccc2)cc1)C(=O)O)OCc1ccccc1 (stereo not given) | / | / | -6 | / | / | /
O=C1c2ccccc2/C(=N/N=C/c2cccs2)C1C(=O)C(c1ccccc1)c1ccccc1 (stereo not given) | / | / | 3 | / | / | /
COc1ccc(-n2cnc3c(sc4nccc(N(C)C)c43)c2=O)cc1 | 1.4 | 5 | 105*! | 0 | -5 | -2
SMILES | PLAP act | PostGolgi ctrl | HePTP inhibitor | E coli WT exp | PostGolgi yeast | Ecoli tolC
COc1ccc(NC(=S)N2C3CCC2CC(NC(=O)NC24CC5CC(CC(C5)C2)C4)C3)c(OC)c1 (stereo not given) | 2.5* | -2 | / | 0 | -11 | /
CCN(CC)CCN1C(=O)C(O)=C(C(=O)/C=C/c2ccccc2)C1c1ccc(Cl)cc1 (stereo not given) | / | / | 6 | / | / | /
CC(=O)c1ccc(C(=O)Nc2nnc(-c3ccc(Cl)cc3)o2)cc1 | / | / | 2 | / | / | 100*
COc1ccc(C(=O)Nc2ccc(-c3nc4ccccc4s3)cc2)cc1Br | / | / | 6 | / | / | /
O=C(CN1CCN(c2ccc(F)cc2)CC1)Nc1cc(C(F)(F)F)ccc1Cl | 0.9 | 48* | 6 | -9 | -4 | 50
CC(Oc1ccccc1Br)C(=O)N1CCc2ccccc21 (stereo not given) | 1.1 | 23 | -1 | 6 | -8 | 69*
Cn1c(-c2c(N)n(CCCc3ccccc3)c3nc4ccccc4nc23)nc2ccccc21 | 1.5 | 17 | / | -20 | 25 | /
CS(=O)(=O)c1nc(-c2ccco2)cc(C(F)(F)F)n1 | 1.2 | 48* | -3 | 16 | 0 | -10
CCCCN(CCCC)S(=O)(=O)c1ccc(NC(=O)Cc2cccs2)cc1 | 0.7 | 12 | / | -4 | -13 | /
O=C1C(=O)N(CCc2ccccc2)c2ccccc21 | / | / | -7 | / | / | /
c1ccc(-c2nc(CSc3n[nH]c(-c4cccs4)n3)cs2)cc1 | 1.6 | 34* | / | -6 | -1 | /
CCOC(=O)/C=C(\C)Nc1cc(C)nn1-c1ccccc1 | 0.9 | -1 | -8 | 2 | 0 | 3
COc1cc([N+](=O)[O-])cc(/C=N/NC(=O)COc2c(Br)cc(Br)cc2Br)c1O | / | / | 79* | / | / | /
CCCCn1c(SCC(=O)N2CCN(c3ccccc3)CC2)nc2ccsc2c1=O | 1.1 | 43* | -6 | -24 | 3 | 51
Cc1ccc(-n2[nH]c(=O)c(/C=c3/c(C)c(C#N)c4nc5ccccc5n4c3=O)c2O)cc1C | / | / | 102* | / | / | /
CCc1ccc2oc(-c3cc(N)ccc3Cl)nc2c1 | 1 | 35* | -2 | -1 | 1 | 60
O=C1N=C(N2CCCC2)S/C1=C\c1ccc(O)cc1 | / | / | 2 | / | / | /
O=[N+]([O-])c1cc(C(F)(F)F)ccc1Sc1ccc2ccccc2n1 | 1 | -1 | / | -3 | -4 | /
COc1ccc(C2(CN(C(C)=O)C(C)=O)CCCC2)cc1OC | 1.1 | 39* | 3 | 6 | 1 | 11
O=C(NC(NC(=O)c1ccccc1)c1cccc([N+](=O)[O-])c1)c1ccccc1 | / | / | 104* | / | / | /
Cc1cc(C=O)c(C)n1-c1ccc(Br)cc1 | / | / | -1 | / | / | /
COc1ccnc(Oc2ccccc2)c1C(=O)N/C=N/OCc1ccc(F)cc1Cl | 1.1 | 8 | / | -6 | -11 | /
COc1ccc(CN2CCN(C3CCCC3)CC2)c(OC)c1 | / | / | -14 | / | / | /
O=C(c1ccc(N2CCN(C(=O)c3ccccc3Br)CC2)cc1)c1cccc(F)c1 | / | / | 102* | / | / | /
O=C(CSc1nc(O)c(Cc2ccccc2)c(=O)[nH]1)Nc1cccc2ccccc12 | / | / | 6 | / | / | /
SMILES | PLAP act | PostGolgi ctrl | HePTP inhibitor | E coli WT exp | PostGolgi yeast | Ecoli tolC
O=C(CCCc1ccccc1)Nc1cccc2c1CCCC2 | 1.3 | 37* | / | 2 | -1 | /
CN(C)c1ccc(-c2nnn(Cc3ccccc3Br)n2)cc1 | 0.8 | 31* | -3 | -8 | 1 | 31
O=C(/C(=C(\O)c1ccccc1)c1nc2ccccc2[nH]1)c1ccc([N+](=O)[O-])cc1 | / | / | -5 | / | / | /
O=c1cc(CSc2nnc(Nc3ccccc3)s2)nc2sccn12 | 0.9 | 3 | / | -1 | 6 | /
O=S(=O)(Nc1ccc(-c2nc3cccnc3s2)cc1)c1cccs1 | 1.2 | -3 | 0 | -4 | 4 | 18
Cc1nnc(-c2cccc(Br)c2)c2cn(-c3ccccc3)nc12 | 1 | 21 | / | -6 | 94* | /
COc1cccc2c1NC(c1ccc(Cl)cc1)C1CC=CC21 (stereo not given) | / | / | 6 | / | / | /

Source: PubChem BioAssay
